How the values were obtained:
Plasma [1] = assay: Antiplatelet activity in human platelet rich plasma assessed as inhibition of ADP-induced platelet aggregation; type: functional
In short: (§1)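 PRP was prepared from whole blood of healthy volunteers. Compounds were added to PRP at 10, 20, 50 and 100, with aspirin at 5 as reference and PEG-400 as vehicle control. Aggregation was induced with ADP or arachidonic acid, and IE50 was derived from the concentration series.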

Plasma [2] = assay: Antiplatelet activity in human platelet rich plasma assessed as inhibition of arachidonic acid-induced platelet aggregation; type: functional; in short: as §1

SMILES	IE50 (Plasma [1]) [µM]	IE50 (Plasma [2]) [µM]
CCCCCC[C@H]1OC(=O)c2ccccc21	139	14.4
CC(C)CC[C@H]1OC(=O)c2ccccc21	116	14.3
CCCCC[C@@H]1OC(=O)c2ccccc21	203	17.9
CCCCCC1OC(=O)c2ccccc21 (configuration not stated)	180	16.4
CCC[C@H]1OC(=O)c2ccccc21	112	13.8
CCCCCC[C@@H]1OC(=O)c2ccccc21	217	18.5
CCCCC1OC(=O)c2ccccc21 (stereo not drawn) [RAC-3-N-BUTYLPHTHALIDE]	170	14.5
CCCCCCCC1OC(=O)c2ccccc21 (configuration not stated)	153	16.1
CCCC[C@H]1OC(=O)c2ccccc21	94.7	13.2
CC(=O)Oc1ccccc1C(=O)O [ASPIRIN]	118	12.3
CCCCC[C@H]1OC(=O)c2ccccc21	178	15.1
C/C=C1\OC(=O)c2ccccc21	–	16
CC(C)CCC1OC(=O)c2ccccc21 (configuration not stated)	201	15.4
CCCC1OC(=O)c2ccccc21 (configuration not stated)	133	14.9
CCCCCCC[C@@H]1OC(=O)c2ccccc21	176	18.7
CCCC/C=C1\OC(=O)c2ccccc21	201	17.6
CCCC[C@@H]1OC(=O)c2ccccc21 [(3S)-BUTYLPHTHALIDE]	193	16.1
CC[C@@H]1OC(=O)c2ccccc21	209	16.9
CCCCCC/C=C1\OC(=O)c2ccccc21	289	18
CCC[C@@H]1OC(=O)c2ccccc21	142	16.9
CC(C)CC[C@@H]1OC(=O)c2ccccc21	207	17.2
CC[C@H]1OC(=O)c2ccccc21	114	14.1
CCC1OC(=O)c2ccccc21 (configuration not stated)	164	15.2
CCC/C=C1\OC(=O)c2ccccc21 [Z-butylidenephthalide]	204	16.1
CCCCCCC[C@H]1OC(=O)c2ccccc21	143	14.7
CC(C)C/C=C1\OC(=O)c2ccccc21	204	17.9
CCCCCCC1OC(=O)c2ccccc21 (configuration not stated)	220	15.8
CCCCC/C=C1\OC(=O)c2ccccc21	243	17.1
CC/C=C1\OC(=O)c2ccccc21	171	16.1

— ChEMBL document CHEMBL1139765, “Synthesis, resolution, and antiplatelet activity of 3-substituted 1(3H)-isobenzofuranone” (2007)
